The source of these data is ChEMBL document CHEMBL1137567, “First example of phosphoramidate approach applied to a 4'-substituted purine nucleoside (4'-azidoadenosine): conversion of an inactive nucleoside to a submicromolar compound versus hepatitis C virus” (J Med Chem, 2007).

pEC50: −log10 of the molar value. A value given as a limit tells only on which side of the number the result lay.

A short description of data set [1]: Cytotoxicity activity against Huh7 cells by WST assay. Type of data set: cell-based, Huh-7. Particulars: human. The gist of the method: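 Cytotoxicity was read out as the CC50, the concentration lowering cell viability by 50%, from a WST viability readout. Cells were the HCV replicon cell line 2209-23, derived from Huh-7 and carrying a stable genotype 1b bicistronic replicon with a renilla luciferase reporter.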

A further data set deals with Hepatitis C virus. In words: Inhibition of HCV 1b in Huh7 cells by replicon assay. Particulars: Huh-7. Type of data set: functional, organism-based, Hepacivirus hominis. The gist of the method:
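Huh-7-derived line 2209-23 stably carrying a bicistronic HCV genotype 1b replicon with a renilla luciferase reporter. Replication was read out by the reporter. The EC50 is the concentration reducing HCV replication by 50%.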
A general note: In antiviral work, replicon cells carry a viral genome segment that copies itself.

Broadly, the CC50 is the concentration giving 50% cytotoxicity. Read a high CC50 as lower toxicity to the cells. A word on the pEC50: it is the EC50 on a negative log10 scale, so that one unit is a factor of ten. Read a low pEC50 as a high EC50. In turn, `C[C@H](NP(=O)(OC[C@@]1(N=[N+]=[N-])O[C@@H](n2cnc3c(N)ncnc32)[C@H](O)[C@@H]1O)Oc1cccc2ccccc12)C(=O)OC(C)(C)C` (some centres undefined) showed a cytotoxic concentration (CC50) in data set [1] above 100 µM. In the data set on Hepatitis C virus, this compound had a negative logarithm of the EC50 (pEC50) below 4.00.
The matching figures for `C[C@H](NP(=O)(OC[C@@]1(N=[N+]=[N-])O[C@@H](n2cnc3c(N)ncnc32)[C@H](O)[C@@H]1O)Oc1ccccc1)C(=O)OCc1ccccc1` (some centres undefined): above 100 µM and 5.40.
The corresponding values for `CCOC(=O)[C@H](C)NP(=O)(OC[C@@]1(N=[N+]=[N-])O[C@@H](n2cnc3c(N)ncnc32)[C@H](O)[C@@H]1O)Oc1cccc2ccccc12` (some centres undefined) are above 100 µM and 6.23.
The compound `[N-]=[N+]=N[C@]1(CO)O[C@@H](n2cnc3c(N)ncnc32)[C@H](O)[C@@H]1O` yielded a 50% cytotoxic concentration (CC50) in data set [1] above 100 µM. In the data set on Hepatitis C virus, the negative-log EC50 (pEC50) is below 4.00.
`C[C@H](NP(=O)(OC[C@@]1(N=[N+]=[N-])O[C@@H](n2cnc3c(N)ncnc32)[C@H](O)[C@@H]1O)Oc1ccccc1)C(=O)OC(C)(C)C` (some centres undefined) had a half-maximal cytotoxic concentration (CC50) in data set [1] above 100 µM. This compound showed a negative logarithm of the EC50 (pEC50) in the data set on Hepatitis C virus below 4.00.
The corresponding values for `C[C@H](NP(=O)(OC[C@@]1(N=[N+]=[N-])O[C@@H](n2cnc3c(N)ncnc32)[C@H](O)[C@@H]1O)Oc1cccc2ccccc12)C(=O)OCc1ccccc1` (some centres undefined) are above 100 µM and 6.66.
The matching figures for `CCOC(=O)[C@H](C)NP(=O)(OC[C@@]1(N=[N+]=[N-])O[C@@H](n2cnc3c(N)ncnc32)[C@H](O)[C@@H]1O)Oc1ccccc1` (some centres undefined): above 100 µM and 5.82.
